# Screens: PubChem BioAssay, several laboratories
# Sampled rows, rich in hits. Any-hit rate of the full collection: about 4.9%.
# STAT1 inh-1: STAT1 signaling inhibitors, primary screen, cell-based, HTS, luciferase reporter; NIH 3T3 STAT1-luciferase reporter, IFN-gamma, luminescence; inhibition, % at 5.5 µM; 200,000 tested, 0.35% active; AID 920, 2007;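 active means inhibition above a set limit, the mean inhibition across all tested compounds plus 3 SD, cut at about 34% in these data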;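 further: 0% = IFN-gamma with DMSO and 100% = IFN-gamma with 300 µM nifuroxazide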
# STAT3 act: IL-6 driven STAT3 reporter potentiators, primary screen, U3A cells, luciferase, luminescence, MLSCN library; IL-6 STAT3-luciferase reporter; 100% = signal with IL-6 EC80 alone; AID 871, 2007; activation (% of control), % at 5.6 µM; 190,000 tested, 0.91% active;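 active means activation above the screen-wide mean of compound activation plus 3 SD, cut at about 130% in these data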;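 further: 0% = background luminescence of wells with medium and substrate only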
#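 Test system: Human STAT1-deficient U3A cells with stable STAT3-luciferase reporter | Also added: Interleukin-6, 33 ng/mL | Timing: Compound pre-incubation 1 h before IL-6, then 6 h stimulation at 37 °C | Technique: Luciferase reporter luminescence | Read-out: Percent of IL-6-only median luminescence | Benchmarks: IL-6-only wells as 100% reference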
# FLuc inh counter: firefly luciferase enzyme inhibitors, primary screen, artefact control for luciferase-based inhibitor screens, biochemical, luminescence, ATPLite | Luciferin 4-monooxygenase (Photinus pyralis), P08659 | 10 min | inhibition, % at 10 µM | 200,000 tested, 1.5% active;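 active means inhibition above about 50% when tested at 10 µM, limit read from the data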
# Target sequence (P08659 whole entry, looked up): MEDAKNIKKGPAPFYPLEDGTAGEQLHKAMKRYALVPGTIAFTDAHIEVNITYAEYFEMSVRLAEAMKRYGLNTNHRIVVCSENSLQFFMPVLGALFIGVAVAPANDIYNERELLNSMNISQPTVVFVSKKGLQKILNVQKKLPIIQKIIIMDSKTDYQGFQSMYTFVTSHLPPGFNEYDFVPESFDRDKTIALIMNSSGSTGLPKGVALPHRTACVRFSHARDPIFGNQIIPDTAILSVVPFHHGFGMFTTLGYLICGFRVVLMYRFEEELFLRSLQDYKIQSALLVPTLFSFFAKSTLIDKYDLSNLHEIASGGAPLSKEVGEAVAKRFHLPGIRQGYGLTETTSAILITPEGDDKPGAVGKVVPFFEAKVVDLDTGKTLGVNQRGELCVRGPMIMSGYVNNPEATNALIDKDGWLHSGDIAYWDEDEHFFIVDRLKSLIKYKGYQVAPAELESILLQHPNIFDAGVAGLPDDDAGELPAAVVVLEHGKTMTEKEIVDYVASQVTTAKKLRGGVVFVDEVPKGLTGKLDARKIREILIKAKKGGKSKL
# STAT1 act: STAT1 signaling activators, primary screen, cell-based, HTS, luciferase reporter; activation (% of control), % at 5.5 µM; 200,000 tested, 2.6% active; NIH 3T3 STAT1-luciferase reporter, IFN-gamma, luminescence; 100% = IFN-gamma alone, no compound;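 active means activation above the screen-wide mean activation plus 3 SD, cut at about 130% in these data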;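 further: raw ratio to IFN-gamma control signal so 100% means no change and 0% no light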
# STAT3 inh: IL-6 driven STAT3 reporter inhibitors, primary screen, U3A cells, luciferase, luminescence, MLSCN library; IL-6 STAT3-luciferase reporter; host cell line lacks STAT1; inhibition, % at 5.5 µM; 190,000 tested, 0.89% active; AID 862, 2007;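 active means inhibition above the mean inhibition across all screened compounds plus 3 SD, cut at about 44% in these data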;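 further: 0% = DMSO only wells and 100% = 100 µM nifuroxazide control wells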
# FLuc act counter: FLuc activators, initial screening, artefact control for FLuc-dependent activation tests, biochemical, ATPlite luminescence; ATPlite luciferase biochemical, 10 min; 0 = ATP-free wells, 1 = DMSO control; Luciferin 4-monooxygenase (Photinus pyralis), P08659; activation factor at 10 µM; 200,000 tested, under 10 active;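 active means luciferase activation factor, scaled between plate controls, of at least 2 with compound at 10 µM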
#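 test system = cell-free luciferase reagent | medium = PBS as buffer for the ATP substrate | dosing = test compounds dosed from 2 mM stocks in 100% DMSO | incubation = 10 min at ambient temperature | detection = luminescence measurement of luciferase light output | benchmarks = low control with PBS replacing ATP, high control enzyme plus ATP without compound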
# STAT1 inh-2: STAT1 signaling inhibitors, confirmation, cell-based, HTS, luciferase reporter; shares compounds with STAT1 inh-1; NIH 3T3 STAT1-luciferase reporter, IFN-gamma, luminescence; inhibition, % at 5.5 µM; 200 tested, 55% active; AID 1263, 2008;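 active means triplicate mean inhibition exceeding the hit cutoff computed for the primary STAT1 screen, cut at about 35% in these data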;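 further: 0% = DMSO with IFN-gamma and 100% = 300 µM nifuroxazide with IFN-gamma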
# NFkB inh STAT1ct: NF-kB reporter inhibitors, TNF-alpha stimulated, counter-screen for STAT1 inhibitor project, cell-based, HEK293T, luciferase luminescence. AID 1303, 2008. shares compounds with STAT1 inh-1. 200 tested, 30% active. TNF-alpha induced. inhibition, % at 5.7 µM;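 active means inhibition above the mean of solvent-only control wells plus 3 SD of those wells, cut at about 15% in these data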;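 further: 0% = DMSO with TNF-alpha and 100% = MG-132 control with TNF-alpha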
# STAT3 inh STAT1c: STAT3 reporter inhibition by STAT1 hits, counter-screen for STAT1 inhibitor project, U3A cells, luciferase, luminescence, triplicate; shares compounds with STAT1 inh-1; IL-6 STAT3 luciferase reporter; cells lacking STAT1; inhibition, % at 5.7 µM; 200 tested, 20% active;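 active means inhibition above the mean of solvent-only control wells plus 3 SD, set per campaign, cut at about 25% in these data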;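 further: 0% = IL-6 plus DMSO and 100% = IL-6 plus nifuroxazide control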
# * hit, by the source's call; nt = not tested or not shown.
SMILES,STAT1 inh-1,STAT3 act,FLuc inh counter,STAT1 act,STAT3 inh,FLuc act counter,STAT1 inh-2,NFkB inh STAT1ct,STAT3 inh STAT1c
Cc1cc2nccc(-c3ccccn3)n2n1,-6,101,-3,106,-1,1,nt,nt,nt
COc1ccc(OCC(=O)Nc2nc3ccc(NC(C)=O)cc3s2)cc1,-10,101,-3,110,1,1,nt,nt,nt
CCCS(=O)(=O)c1nnnn1-c1cccc(OC)c1,46*,95,-2,58,11,1,52*,24*,0
CCOC(=O)N1CCN(c2ncnc3c2[nH]c2ccc(F)cc23)CC1,54*,73,-7,50,34,1.1,61*,19*,37*
COc1ccc(C2Nc3ccccc3C(=O)N2O)cc1OC (stereo not given),-4,97,-2,103,9,1,nt,nt,nt
CC(C)n1c(O)c(N=NC(=O)c2ccccc2NS(=O)(=O)c2cccs2)c2ccccc21,0,105,-1,100,0,1,nt,nt,nt
Cc1nc2c(Cl)cc(Cl)cc2[nH]1,-7,99,-4,106,3,1,nt,nt,nt
COc1ccc(C)cc1N(CC(=O)Nc1ccc2c(c1)OCCO2)S(C)(=O)=O,-3,108,-3,101,-1,1,nt,nt,nt
CCOC(=O)CCS(=O)(=O)c1nc(-c2ccccc2)cc(C(F)(F)F)n1,40*,96,2,63,8,1,45*,0,0
CCOC(=O)N1CCN(c2ncnc3c2[nH]c2ccc(OC)cc23)CC1,53*,91,-2,51,17,1,44*,21*,-24
O=C(COc1ccc([N+](=O)[O-])cc1)NC(C(=O)O)C(O)c1cccc([N+](=O)[O-])c1 (stereo not given),-2,103,-8,100,2,1.1,nt,nt,nt
CNC(=O)c1cccc(N2CCCC2=O)c1,-2,99,4,105,2,1,nt,nt,nt
CS(=O)(=O)Nc1ccc(C2=NN(C(=O)c3ccco3)C(c3cccc(F)c3)C2)cc1 (stereo not given),56*,91,-2,48,20,1,29,-10,13
O=C(c1ccc2c(c1)N(Cc1ccccc1)C(=O)c1ccccc1S2)N1CCCC1,52*,96,-2,53,15,1,45*,10,-52
COc1ccc(-c2cc(C(F)(F)F)nc(S(=O)(=O)CCCC(=O)Nc3cccnc3Cl)n2)cc1OC,44*,99,1,58,4,1,38*,5,-8
CC(=O)C(Cc1cccc(F)c1)(Cc1cccc(F)c1)C(C)=O,-4,105,-9,101,-1,1.1,nt,nt,nt
Cc1cc(=O)n(C(NC(=O)c2ccccc2)C(=O)c2ccccc2)cn1 (stereo not given),42*,91,-1,62,12,1,46*,1,-61
CCOC(=O)N1CCN(C(=O)/C=C/c2c(C)nn(-c3ccc(F)cc3)c2Cl)CC1,62*,89,-8,42,15,1.1,40*,-4,12
Cc1cccc(N/C=C(\[N+](=O)[O-])S(=O)(=O)c2ccccc2)c1C,-2,101,-4,100,5,1,nt,nt,nt
O=C(c1ccco1)N1CCN(c2ccnc3cc(Cl)ccc23)CC1,35*,98,-5,67,11,1.1,43*,24*,-8
CCCSc1nc(-c2ccccc2)cc(C(F)(F)F)c1C#N,4,95,-2,96,17,1,nt,nt,nt
COC(=O)CCS(=O)(=O)c1nc(-c2ccccc2)cc(C(F)(F)F)n1,38*,92,-4,65,13,1,42*,-14,4
COc1ccc(/C=C2\S/C(=N/S(=O)(=O)c3cccs3)NC2=O)cc1,-1,96,-3,100,7,1,nt,nt,nt
COc1ccc(-n2c(SCc3cccnc3)nc3c(c2=O)SCC3)cc1OC,45*,94,2,58,8,1,35*,10,-23
Cc1cccc(-n2cc(-c3ccccc3)c3c(N4CCOCC4)ncnc32)c1,38*,94,1,64,8,1,18,9,-51
SMILES,STAT1 inh-1,STAT3 act,FLuc inh counter,STAT1 act,STAT3 inh,FLuc act counter,STAT1 inh-2,NFkB inh STAT1ct,STAT3 inh STAT1c
COc1cc(C(=O)OCC(=O)Nc2sccc2C(N)=O)cc(OC)c1OC,42*,80,1,60,28,1,-4,0,6
O=C(O)c1cccc(N/N=C/c2cccs2)c1,60*,83,44,46,22,0.6,43*,79*,-24
COC(=O)c1sccc1NC(=O)c1c(C)cc(=O)oc1C,-1,100,-6,101,3,1.1,nt,nt,nt
Cc1cccc(N(C(=O)c2snc(C(N)=O)c2N)C(C)C(=O)NCC2CCCO2)c1 (stereo not given),-1,103,-2,101,1,1,nt,nt,nt
CCOc1ccc2nc(SCC(=O)c3ccc(Cl)s3)sc2c1,7,95,-4,93,13,1,nt,nt,nt
CCCC(=O)Nc1ccc(NC(=S)NC(=O)c2cccs2)cc1,-10,104,-3,107,-1,1,nt,nt,nt
Cc1ccc(NC(=O)C(=O)NCc2ccc(/C=C(/C#N)C(=O)NCc3cccnc3)o2)cc1C,0,99,-3,100,6,1,nt,nt,nt
CSc1ncc(-c2ccccc2)cn1,-21,94,7,121,8,0.9,nt,nt,nt
O=C(NCc1ccco1)c1cccc(NS(=O)(=O)c2ccccc2F)c1,4,100,-6,97,4,1.1,nt,nt,nt
COc1ccc2c(C)cc(SCC(=O)Nc3ccc(Cl)cn3)nc2c1,6,100,-4,95,2,1,nt,nt,nt
Cc1nc(N)nc(N)c1/C=C/C(C)(C)c1ccc(Cl)cc1,38*,69,-1,65,39,1,38*,28*,40*
